The record followed here is ChEMBL document CHEMBL1156706, “Structure-activity relationships of novel heteroaryl-acrylonitriles as cytotoxic and antibacterial agents” (Eur J Med Chem, 2008).

Structures are written as SMILES. pIC50: −log10 of the molar value. Converted amounts (≈) assume the structure as drawn. The source made the active and inactive calls. The calls are words filed in the database; no cut-off is given here.

The term pIC50 denotes −log10 of the IC50, conventionally taken in molar units. For orientation: solubility means how much of the substance goes into solution per volume. Higher therefore signals a readily soluble substance. In general, MIC refers to the lowest concentration found to suppress growth. Read a low MIC as a more susceptible organism.

The subject of one data set is 5637. The experiment in a line: Cytotoxicity against human 5637 cells after 96 hrs by microtiter assay. The conditions noted are these: Homo sapiens, 5637, 96 h. The format is functional, cell-based. In short, it runs like this:
(§1)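 DSMZ cell lines in RPMI 1640 with 10% FCS. DMF stocks diluted 1000-fold into medium. Continuous exposure 96 h at 37 °C, 5% CO2. Adherent cells stained with crystal violet. IC50 (50% growth inhibition vs untreated control) obtained by least-squares fitting of dose–response curves, averaging 2–5 independent determinations.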

The next data set has as its system RT-4. Put plainly: Cytotoxicity against human RT4 cells after 96 hrs by microtiter assay. The format is functional, cell-based. As to conditions: RT-4, 96 h. The gist of the method: as §1
For a further data set, the system named is SISO. The experiment in a line: Cytotoxicity against human SISO cells after 96 hrs by microtiter assay. Format: functional, cell-based. The gist of the method:
as §1

The subject of a further data set is YAPC. Put plainly: Cytotoxicity against human YAPC cells after 96 hrs by microtiter assay. The format is functional, cell-based. The gist of the method:
as §1

The nature of data set [1]: Aqueous solubility in phosphate buffered saline at pH 7.4 after 24 hrs. The format is physicochemical. The gist of the method: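 Solid added in excess to Dulbecco's PBS, pH 7.4, and stirred in the dark 24 h at room temperature. Suspension filtered through a 0.22 filter. Filtrate absorbance read at each compound's λmax, and dissolved concentration calculated from the extinction coefficient at that wavelength.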

In a further data set the test system is Enterococcus hirae. The experiment in a line: Antibacterial activity against Enterococcus hirae NCTC 10541 after 24 hrs. The format is functional, organism-based. The conditions noted are these: NCTC 10541, 24 h. The gist of the method:
(§2)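 Overnight culture diluted in Mueller–Hinton broth to 10^5 CFU/ml. Compounds dissolved in DMSO and diluted twofold in broth over 0.24–62.5 […]. Tubes inoculated and incubated 24 h at 37 °C. MIC taken as the lowest concentration with no visible growth. Clear tubes were subcultured onto Mueller–Hinton agar, and MBC was taken as the minimal concentration killing the organisms after 24 h.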

Data set [2] is described as follows: Cytotoxicity against human KYSE520 cells after 96 hrs by microtiter assay. As to conditions: KYSE-520, 96 h. Format: functional, cell-based. The gist of the method:
as §1

The test system of data set [3] is Staphylococcus epidermidis. Put plainly: Antibacterial activity against Staphylococcus epidermis NCTC 14990 after 24 hrs. The format is functional, organism-based. As to conditions: NCTC 14990, 24 h. In short, it runs like this:
as §2

Another data set relates to DAN-G. The experiment in a line: Cytotoxicity against human DAN-G cells after 96 hrs by microtiter assay. The format is functional, cell-based. The gist of the method:
as §1

A further data set relates to Staphylococcus aureus. The experiment in a line: Antibacterial activity against Staphylococcus aureus NCTC 4163 after 24 hrs. Format: functional, organism-based. As to conditions: NCTC 4163, 24 h. In short, it runs like this: as §2
Data set [4] in a line: Cytotoxicity against human LCLC-103H cells after 96 hrs by microtiter assay. Format: functional, cell-based. The gist of the method: as §1
The test system of the next data set is A-427. The experiment in a line: Cytotoxicity against human A427 cells after 96 hrs by microtiter assay. The conditions noted are these: A-427, 96 h. The format is functional, cell-based. The gist of the method: as §1
A further data set concerns RT-112. Put plainly: Cytotoxicity against human RT112 cells after 96 hrs by microtiter assay. The format is functional, cell-based. As to conditions: RT-112, 96 h. The gist of the method:
as §1

A further data set concerns KYSE-510. Put plainly: Cytotoxicity against human KYSE510 cells after 96 hrs by microtiter assay. Format: functional, cell-based. The conditions noted are these: KYSE-510, 96 h. The gist of the method:
as §1

A short description of data set [5]: Cytotoxicity against human KYSE70 cells after 96 hrs by microtiter assay. The format is functional, cell-based. As to conditions: KYSE-70, 96 h. The gist of the method:
as §1

The next data set concerns MCF7. The experiment in a line: Cytotoxicity against human MCF7 cells after 96 hrs by microtiter assay. As to conditions: MCF7, 96 h. Format: functional, cell-based. In short, it runs like this: as §1
Data set [6] concerns HL-60. The experiment in a line: Cell cycle arrest in human HL60 cells assessed as accumulation at G0/G1 and G2/M phases at 0.15 uM after 72 hrs by FACS relative to untreated control.
Data set [7] relates to HL-60. Put plainly: Cell cycle arrest in human HL60 cells assessed as accumulation at G2/M phase at 0.15 uM after 72 hrs by FACS relative to untreated control. Format: functional, cell-based. In short, it runs like this: (§3)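 Unsynchronized HL-60 cells treated 24 or 72 h across 0.03–1 µM. Cells fixed in 70% ice-cold ethanol and DNA stained with propidium iodide. Fractions in G0/G1, S and G2/M quantified by flow cytometry and compared with untreated control.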
Background: A flow cytometer gives signals particle by particle.

The subject of data set [8] is HL-60. The experiment in a line: Cell cycle arrest in human HL60 cells assessed as accumulation at G0/G1 phase at 0.3 uM after 72 hrs by FACS relative to untreated control. Format: functional, cell-based. The gist of the method: as §3
For data set [9], the system named is HL-60. Put plainly: Cell cycle arrest in human HL60 cells assessed as accumulation at G2/M phase at 0.3 uM after 72 hrs by FACS relative to untreated control. The format is functional, cell-based. The gist of the method: as §3
The subject of data set [10] is HL-60. The experiment in a line: Cell cycle arrest in human HL60 cells assessed as accumulation at G0/G1 phase at 0.15 uM after 72 hrs by FACS relative to untreated control. Format: functional, cell-based. The gist of the method:
as §3

The test system of data set [11] is HL-60. The experiment in a line: Cell cycle arrest in human HL60 cells assessed as accumulation at G0/G1 and G2/M phases at 0.3 uM after 72 hrs by FACS relative to untreated control.

In the case of `N#C/C(=C\c1ccc([N+](=O)[O-])s1)c1nc2ccccc2s1`, the pIC50 with 5637 was 6.21; in the data set with RT-4, 6.04; in the data set with SISO, 6.19; with YAPC it was 6.38; in data set [2], 6.34; in the data set with DAN-G, 6.14. The pIC50 in [4] is 6.06; in the data set on A-427, 6.42; in the data set with RT-112, 6.12; in the data set on KYSE-510, 6.03; in data set [5], 6.29; with MCF7, 6.08. Besides, the solubility at 24 h in data set [1] is below 0.1 µM. In addition, the minimum inhibitory concentration (MIC) was above 200 µM against Enterococcus hirae, 12 µM (≈ 3.76 µg/mL) in data set [3] and 12 µM (≈ 3.76 µg/mL) in the data set on Staphylococcus aureus.
Regarding `N#C/C(=C\c1ccccn1)c1nc2ccccc2[nH]1`, the negative-log IC50 (pIC50) was 5.64 in the data set with 5637; 5.57 in the data set on RT-4; 5.72 in the data set on SISO; 5.18 with YAPC; 4.98 in [2]; 5.44 with DAN-G. In addition, the pIC50 in data set [4] was 5.13; in the data set with A-427 it was 5.55; in the data set on RT-112, 5.33; with KYSE-510, 5.44; in data set [5] it was 5.17; in the data set on MCF7 it was 5.09. Also, the results for the MIC (against Enterococcus hirae; in data set [3]; with Staphylococcus aureus) were above 215 µM, 215 µM (≈ 52.9 µg/mL) and above 215 µM, respectively.
As for `N#C/C(=C\c1ccc([N+](=O)[O-])s1)c1nc2cccnc2[nH]1`, the pIC50 was 6.77 with 5637; 6.48 with RT-4; 6.28 in the data set on SISO; 6.52 with YAPC; 6.49 in data set [2]; 6.21 with DAN-G. Besides, the pIC50 in [4] is 6.96; in the data set on A-427, 6.96; in the data set on RT-112 it was 6.21; in the data set with KYSE-510, 6.13; in data set [5], 6.42; in the data set with MCF7 it was 6.70. This compound also returned a solubility at 24 h in [1] of 0.5 µM (≈ 0.149 µg/mL). The figures for the MIC (in the data set on Enterococcus hirae; in data set [3]; with Staphylococcus aureus) were 210 µM (≈ 62.4 µg/mL), 3.2 µM (≈ 0.951 µg/mL) and 6.4 µM (≈ 1.9 µg/mL), respectively.
As for `N#C/C(=C\c1ccc([N+](=O)[O-])o1)c1nc2ccccc2s1`, the negative logarithm of the IC50 (pIC50) with 5637 is 5.63; with RT-4, 5.37; with SISO, 5.60; in the data set with YAPC it was 5.65; in [2], 5.70; in the data set with DAN-G, 5.42. For the same compound, the pIC50 in data set [4] is 5.83; with A-427, 5.92; in the data set with RT-112 it was 5.75; in the data set on KYSE-510, 5.26; in [5], 5.62; in the data set on MCF7, 5.48. This compound also had a solubility at 24 h in data set [1] of 0.7 µM (≈ 0.208 µg/mL). The minimal inhibitory concentration (MIC) (against Enterococcus hirae; in data set [3]; in the data set on Staphylococcus aureus) was above 210 µM in each case.
For `N#C/C(=C\c1ccc([N+](=O)[O-])s1)c1nc2ccccc2[nH]1`, the negative-log IC50 (pIC50) with 5637 was 6.72; with RT-4 it was 6.28; in the data set with SISO, 6.32; with YAPC it was 6.68; in data set [2], 6.89; in the data set with DAN-G, 6.22. The negative logarithm of the IC50 (pIC50) is 6.68 in [4]; 6.82 in the data set with A-427; 6.36 with RT-112; 6.40 in the data set with KYSE-510; 6.72 in data set [5]; 6.59 with MCF7. For the same compound, the result in the data set on HL-60 [6], in the data set with HL-60 [7], with HL-60 [8], in the data set with HL-60 [9], in the data set with HL-60 [10] and in the data set with HL-60 [11] was Active. Also, the MIC with Enterococcus hirae is above 210 µM; in data set [3], 3.2 µM (≈ 0.948 µg/mL); against Staphylococcus aureus it was 6.4 µM (≈ 1.9 µg/mL).
Take `N#C/C(=C\c1ccc([N+](=O)[O-])o1)c1nc2ccccc2o1`: the pIC50 was 5.78 in the data set with 5637; 5.40 in the data set on RT-4; 5.54 with SISO; 5.54 in the data set with YAPC; 5.77 in data set [2]; 5.52 in the data set on DAN-G. Also, the pIC50 in data set [4] was 5.88; in the data set with A-427 it was 5.95; with RT-112 it was 5.85; in the data set with KYSE-510, 5.15; in data set [5], 5.54; in the data set with MCF7, 5.54. In [1], this compound displayed a solubility at 24 h below 0.1 µM. For the same compound, the MIC against Enterococcus hirae is above 222 µM; in [3], 111 µM (≈ 31.2 µg/mL); with Staphylococcus aureus, 111 µM (≈ 31.2 µg/mL).
Take `N#C/C(=C\c1ccc([N+](=O)[O-])s1)c1nc2ccccc2o1`: the pIC50 is 5.41 with 5637; 5.18 in the data set with RT-4; 4.85 with SISO; 5.77 in the data set on YAPC; 5.56 in data set [2]; 4.90 in the data set with DAN-G. Besides, the pIC50 is 4.92 in [4]; 5.63 in the data set on A-427; 5.41 in the data set with RT-112; 4.65 in the data set with KYSE-510; 5.28 in [5]; 5.24 in the data set on MCF7. In [1], this compound registered a solubility at 24 h below 0.1 µM. Further, the values for the MIC (with Enterococcus hirae; in data set [3]; in the data set on Staphylococcus aureus) were above 210 µM, 210 µM (≈ 62.4 µg/mL) and 210 µM (≈ 62.4 µg/mL), respectively.
